Laboratory results as given in the EternaBench riboswitch data.

Tested on: MS2 coat protein
Assay: apparent Kd, MS2 coat protein; higher = weaker binding; RNA-MaP array; FMN 200 µM where present
How it was run: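 Designs were transcribed by stalled E. coli RNA polymerase on Illumina sequencing-chip clusters. They were titrated with SNAP-549-labelled MS2 coat protein from 0.7 or 1.5 nM, doubling to 3 µM, in 100 mM Tris-HCl pH 7.5, 80 mM KCl, 4 mM MgCl2, BSA, DTT, yeast tRNA and Tween-20, without and then with constant ligand. The apparent Kd is the median of filtered per-cluster fits after normalisation of green signal to red-channel RNA signal and control-cluster median Fmax.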

[1] = designed as: OFF switch for flavin mononucleotide, no ligand
[2] = ligand present: flavin mononucleotide, designed as: OFF switch for flavin mononucleotide
[3] = designed as: ON switch for flavin mononucleotide, no ligand
[4] = ligand present: flavin mononucleotide, designed as: ON switch for flavin mononucleotide

## UCUGGUCGAGGAUAUGCGUAAUGUGUUACGGCACGAGGUCUACAUGAGGAUCACCCAUGUAGAAGGCGAUCAGA
[1]
  apparent Kd: 0.0139 µM
[2]
  apparent Kd: 0.0127 µM

## GCUCUGUCAGGAUAUCAGGCUGACGGAACUUGGCUGUUAGAUGAGAAGGGACAUGAGGAUCACCCAUGUAAAAU
[1]
  apparent Kd: 0.0338 µM
[2]
  apparent Kd: 0.0348 µM

## AAGAAGUGAGGAUAUGCUGCUCGUCACUUGCGUGAUGAGUAGCAGAAGGCACAUGAGGAUCACCCAUGUGAAAA
[1]
  apparent Kd: 0.026 µM
[2]
  apparent Kd: 0.0433 µM

## AUUUUAAUGUCAGGAUAUAUUAGUUUAUAUAUAGUAGAAGGGAUAAUUAUACUCAUGUACAUGAGGAUCACCCAUGUUAAAUAA
[3]
  apparent Kd: 0.216 µM
[4]
  apparent Kd: 0.0791 µM

## ACCCAGUUUUGCACUACAUGAGGAUCACCCAUGUGAGCGAGCAGAAGGACGAUGGGUGGAAAAUCGUAGGAUAUGCACUGGGCU
[3]
  apparent Kd: 0.0448 µM
[4]
  apparent Kd: 0.0123 µM

## UUAUUAGCAGGAUAUAUCCAGGAUCACAUGAGGAUCACCCAUGUGACCGCUUGAGAUUCUAUAGAAGGGCUUUAUU
[1]
  apparent Kd: 0.0196 µM
[2]
  apparent Kd: 0.0181 µM

## CGAAAAUUUCAGAAGGACCGAUUCCACAUGAGGAUCACCCAUGUCGAUGGUAGGAUAUGGAGUUGUGGACAGGGCGGAUGUACC
[3]
  apparent Kd: 0.0721 µM
[4]
  apparent Kd: 0.00892 µM

## GGAUCGAGUGUGAGGAUAUACCACUGGAUACAGUGGUAGAAGGCACAUGAGGAUCACCCAUGUCCUUACGAUCC
[1]
  apparent Kd: 0.0814 µM
[2]
  apparent Kd: 0.436 µM

## CUUUUAUAAUAGAAGGUAGACUUCAUGAGGAUCACCCAUGUGUUGGUACUAAGGAUAUGUAGUAACAUGAGGAUCACCCAUGUU
[3]
  apparent Kd: 0.0226 µM
[4]
  apparent Kd: 0.0222 µM

## GUGACGAAUGUAGGAUAUGCUGAGGAUAACUCAGCAGAAGGACAUGAGGAUCACCCAUGUACUAUGAGUGAAUAAUAACGUCAC
[1]
  apparent Kd: 0.0822 µM
[2]
  apparent Kd: 0.756 µM

## CCUCCACAUUAGGAUAUCGUCACACUAUUGUGACGAGAAGGAAUGACAUGAGGAUCACCCAUGUUAUCGUGAUG
[1]
  apparent Kd: 0.0194 µM
[2]
  apparent Kd: 0.0498 µM

## UUGUGGUGCGUAGGAUAUCAUUGAGGGUCACCCUGAGAAGGACGUGAGGACAUGAGGAUCACCCAUGUGGAUCACCCAUGUCAU
[1]
  apparent Kd: 0.222 µM
[2]
  apparent Kd: 0.355 µM

## UGGCUACAUGAGGAUCACCCAUGUCAGGAUAUGCCGUUAAAUUAACAUCAACAUACGGGUAGAAGGGACUGCGU
[1]
  apparent Kd: 0.0288 µM
[2]
  apparent Kd: 0.0295 µM

## AAGUAGUGUGUGAGGAUAUUGGUGGAAUGACAUAUUAAGAAGGCACAUGAGGAUCACCCAUGUGGGAUGUCACG
[1]
  apparent Kd: 0.0126 µM
[2]
  apparent Kd: 0.0126 µM

## CAUACACAUGAGGAUCACCCAUGUGAGGAUAUGCGUACGUAAUCCGUAGGAGACGUGCGCAGAAGGCGCGAGGU
[1]
  apparent Kd: 0.0566 µM
[2]
  apparent Kd: 0.044 µM

## GGCUCAUUUACAUUAAUGUGCAGACAGGAUAUCCACCGCGGUUCCUACAUGAGGAUCACCCAUGUGGAGAAGGGUCGCUAAUGG
[1]
  apparent Kd: 0.0291 µM
[2]
  apparent Kd: 0.0722 µM

## UGUCGGAGCAGAGGAUAUUACAUGAGGAUCACCCAUGUAUGAACCAAUAGCUGGAAACAGCAAAGUAAGAAGGCUGCUCCGACA
[1]
  apparent Kd: 0.00628 µM
[2]
  apparent Kd: 0.0794 µM

## CAUUAAUUCAUUAUAGUAAUUAUACAGGAUAUGUAACAUGAGGAUCACCCAUGUAUUCUUGGUUAACAGAAGGGUAUUACUUGU
[1]
  apparent Kd: 0.0175 µM
[2]
  apparent Kd: 0.0276 µM

## AAAUUCUGAGGAUAUCGAUGUUUGUACAUGAGGAUCACCCAUGUCCUUUUUAUUUUUUCCCGAGAAGGCAGUGUAU
[1]
  apparent Kd: 0.045 µM
[2]
  apparent Kd: 0.0353 µM

## GCCUUAUCCGUCAGGAUAUACAGCUGUUAGUUGUUGUAGAAGGGACAUGAGGAUCACCCAUGUACGUACCAUUG
[1]
  apparent Kd: 0.0192 µM
[2]
  apparent Kd: 0.0222 µM
